Test results as given in paper PMC4836853 (Arteriosclerosis, thrombosis, and vascular biology, 2016).
“Also recorded” adds a separate entry of the source. Read-outs that look alike come from different tables or passages of the source. One block for each compound: values may come before it. Peptide text beside a SMILES is read from it. * marks the point of attachment. Palmitoyl = CCCCCCCCCCCCCCCC(=O)*

Key:
[1] = target: T1, PAR1 (Homo sapiens, UniProt P25116); conditions: cited from earlier work
T1 sequence (P25116 22-425): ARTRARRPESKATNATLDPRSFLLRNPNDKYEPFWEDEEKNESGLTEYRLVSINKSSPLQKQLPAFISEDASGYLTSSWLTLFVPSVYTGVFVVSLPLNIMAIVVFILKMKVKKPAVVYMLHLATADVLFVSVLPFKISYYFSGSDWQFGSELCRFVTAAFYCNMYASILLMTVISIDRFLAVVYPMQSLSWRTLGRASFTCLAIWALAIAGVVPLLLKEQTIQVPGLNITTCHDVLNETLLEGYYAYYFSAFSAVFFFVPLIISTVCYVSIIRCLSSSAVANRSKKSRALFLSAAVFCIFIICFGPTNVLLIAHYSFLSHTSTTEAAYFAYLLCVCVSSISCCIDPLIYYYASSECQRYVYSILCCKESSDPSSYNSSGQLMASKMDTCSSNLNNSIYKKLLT

[2] = target: T1, PAR1; conditions: cited from earlier work; remark: listed apart in the source
[3] = target: T1, PAR1; experiment: Ex vivo platelet aggregation to PAR1 agonist SFLLRN; type: in vivo; conditions: for inhibition at 2 mg/kg: read-out: inhibition of final aggregation to 8 μmol/L SFLLRN, 2 mg/kg
[4] = Safety, tolerability and hemostasis parameters in phase 1 subjects; type: in vivo, human
Procedure, shortened: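 Single ascending IV doses went to subjects with CAD or multiple CAD risk factors. Cohorts of 0.01–2 mg/kg received 1-h infusions; a final 0.5 mg/kg cohort received a 2-h infusion after antiallergic premedication. Assessments were at baseline, 0.5, 1, 2, 6 and 24 h, and 7–10 days. APTT, INR, ACT and bleeding time were regressed on dose using repeated-measures mixed-effects models with Bonferroni post hoc correction.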

[5] = Pharmacokinetics of PZ-128 in plasma and urine after 1 to 2 hours iv infusion; type: in vivo, human

Compound: CCOC(=O)N[C@@H]1CC[C@@H]2[C@@H](C1)C[C@H]1C(=O)O[C@H](C)[C@H]1[C@H]2/C=C/c1ccc(-c2cccc(F)c2)cn1 [Vorapaxar, vorapaxar]
- inhibition of SFLLRN-induced aggregation at 2 hours ([1]; 40-mg loading dose (≈0.4 mg/kg)): ≥ 80%
- inhibition of SFLLRN-induced aggregation at 30 minutes ([1]; 40-mg oral loading dose): no appreciable inhibition

Compound: CCOc1cc2c(c(F)c1OCC)C(=N)N(CC(=O)c1cc(N3CCOCC3)c(OC)c(C(C)(C)C)c1)C2 [atopaxar]
- time to maximal platelet inhibition after the loading dose ([2]; LANCELOT-ACS subjects): 6 h
- QTc interval ([2]; higher dose levels): prolongation of the QTc interval was observed in some individuals

- inhibition at 2 mg/kg ([3]; 1 to 2-hour time points): 96 to 98%
- inhibition at 2 mg/kg ([3]; 6 to 192-hour time points): 15 to 21%
- inhibition at 0.3 mg/kg ([3]; read-out: mean inhibition of platelet aggregation (final), 8 μmol/L SFLLRN, 0.3 mg/kg, 30 minutes to 6 hours): 20 to 40%
- inhibition at 0.5 mg/kg ([3]; read-out: mean inhibition of platelet aggregation (final), 8 μmol/L SFLLRN, 0.5 mg/kg, 30 minutes to 6 hours): 40 to 60%
- Cmax ([5]; human, plasma, intravenous): 4700 to 21500 nM
- Vd ([5]; human, plasma, intravenous): 0.11 to 0.17 L/kg
- Cmax ([5]; human, plasma, intravenous, 0.5 mg/kg): 1800 to 2700 nM
- half-life ([5]; human, plasma, iv): 1.3 to 1.8 h
- level at time molar ([5]; human, plasma, iv): 1000 to 3000 nM
- level at time molar at 6 h ([5]; human, plasma, iv, 0.5 mg/kg): < 500 nM
- peak plasma drug levels, 2-mg/kg versus 1-mg/kg cohort ([5]; in vivo): 2 fold
Compound: CCCCCCCCCCCCCCCC(=O)N[C@@H](CCCCN)C(=O)N[C@@H](CCCCN)C(=O)N[C@@H](CO)C(=O)N[C@@H](CCCNC(=N)N)C(=O)N[C@@H](C)C(=O)N[C@@H](CC(C)C)C(=O)N[C@@H](Cc1ccccc1)C(N)=O [PZ-128] (Palmitoyl-KKSRALF-NH2)
- tolerability / allergic response ([4]; 0.5 mg/kg, 2-hour infusion, antiallergic premedication): none of these subjects had an allergic response; also recorded: appeared to be well tolerated
- tolerability ([4]; 0.01-, 0.03-, 0.1-, and 0.3-mg/kg, 1-hour intravenous infusion): well tolerated
- transient tingling or numb sensation in the skin ([4]; 0.5–2 mg/kg): commonly reported
- subjects with no hemodynamic effects ([4]; 2-mg/kg dose over the 1-hour infusion): 50%
- effects on coagulation, hemostasis parameters, or bleeding ([4]; any dose): No significant effects
- heart rate, ECG parameters (RR, PR, QRS, QT, QTc, QTd) or pulmonary function ([4]; any dose): no significant changes
- most important adverse event ([4]; highest doses (1–2 mg/kg), 1-hour infusion): acute allergic reactions
- clinical chemistry, hematology, urinalysis ([4]; human, in vivo): not significantly affected
- drug in plasma at 24 to 192 hours ([5]; all subjects): undetectable; also recorded: no detectable drug
- PZ-128 in urine ([5]; any time point, all subjects): nondetectable; also recorded: little or no PZ-128 detected; also recorded: not renally cleared
